Source: PubChem BioAssay (several laboratories)
In the library only some 1.6% were active in any assay of this set; here they are far more common.
ABCG2 inh: human ABCG2 inhibition, ABCB1 as counter-screen; Q9UNQ0; IgMXP3 cells, JC-1 efflux, flow cytometry; inhibition, % at 6.6 µM; 190,000 tested, 0.1% active;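 active = inhibition above 80%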;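 also: 0% = DMSO and 100% = nicardipine control wells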
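Read-out basis: Efflux inhibition in percent versus controls | Test system: ABCG2 IgMXP3 and barcoded ABCB1 CCRF-Adr cell mix | Quantity: 3 million cells/mL in well | Schedule: 10 min at 25 °C | Control set: Nicardipine as high control, DMSO as low control | Reagent: JC-1 as fluorescent efflux pump substrate | Signal: Flow cytometry of retained JC-1 fluorescence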
PHOSPHO1 block: inhibitors of human PHOSPHO1 phosphatase; AID 1565; 290,000 tested, 1.1% active; recombinant PHOSPHO1, absorbance phosphatase assay; inhibition, % at 13.3 µM; in the data active = inhibition above about 60%
Target sequence (Q8TCT1 whole entry, looked up): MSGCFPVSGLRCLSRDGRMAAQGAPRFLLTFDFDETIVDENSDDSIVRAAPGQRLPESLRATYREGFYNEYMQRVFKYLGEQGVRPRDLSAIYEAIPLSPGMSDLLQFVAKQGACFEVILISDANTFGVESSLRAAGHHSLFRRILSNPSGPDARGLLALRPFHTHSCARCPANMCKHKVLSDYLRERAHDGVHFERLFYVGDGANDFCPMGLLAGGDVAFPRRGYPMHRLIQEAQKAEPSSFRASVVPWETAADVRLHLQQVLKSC
ABCB1 block: inhibitors of human ABCB1 transporter, ABCG2 counter-screen; P08183; CCRF-Adr cells, JC-1 efflux, flow cytometry; inhibition, % at 6.6 µM; 190,000 tested, 0.067% active; in the data active = inhibition above about 40%;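 also: 0% = vehicle and 100% = reference inhibitor; higher value means more JC-1 retained so stronger ABCB1 efflux block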
NCF1 inh: blocks human p47phox regulatory protein of NADPH oxidases. P14598. p47phox/p22phox peptide binding, fluorescence polarization, 2 h. inhibition, % at 24.7 µM. 220,000 tested, 0.53% active. AID 1274;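 active = inhibition above about 30%, limit read from the data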;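 also: 0% = p47phox with labelled peptide and 100% = labelled peptide alone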
PKD1 kinase inh: blocks activity of human protein kinase D1. 200,000 tested, 0.056% active. inhibition, % (no concentration beside the values). Q15139. PKD1 kinase fluorescence polarization assay; in the data active = inhibition above about 50%
HSV augment: HSV replication enhancement | HSV replication augmentation in cells, fold increase | maximum fold increase | 220,000 tested, 0.005% active | AID 1956; in the data active = maximum fold increase above about 1.5; tested in PC3 cells
* hit, by the source's call; i = inactive; · = no result given; + = active, no number.

SMILES	ABCG2 inh	PHOSPHO1 block	ABCB1 block	NCF1 inh	PKD1 kinase inh	HSV augment
Cc1oc(-c2ccccc2F)nc1CSCC(=O)NC1CCC(C)CC1 (stereo not drawn)	·	29.3	·	·	·	·
Cc1ccc(C)c(-n2c(-c3ccncc3)n[nH]c2=S)c1	·	12.9	·	-5.9	·	i
C=CCn1c(COc2ccc(F)cc2)nnc1SCC(=O)N1CC(=O)Nc2ccccc21	11.8	73.5*	1.4	-5.8	-0.9	i
Clc1ccc(/C=N/Nc2nn[nH]n2)cc1	-2.2	-13.3	-0.3	-11.0	-2.1	i
Cc1c(Cl)cccc1Nc1nc(N)nc(CN2CCc3ccccc3C2)n1	2.5	19.2	0.2	-9.4	4.2	i
O=C(ONc1ccc(N=NC(=O)c2ccccc2O)cc1)c1ccccc1	-1.9	83.1*	-0.4	31.2*	3.2	i
COC(=O)c1sc(NC(=O)c2c(-c3ccccc3)noc2C)nc1C	·	65.8*	·	·	·	·
Cn1c(SCC(=O)NC(=O)NCc2ccco2)nnc1-c1ccccc1	0.0	63.7*	0.3	-17.8	-14.9	i
CC(C)(C)C(=O)N/C(N)=N/c1nc2ccccc2o1	·	10.5	·	-4.4	·	i
O=C(CN1CCN(Cc2ccc(Cl)cc2)CC1)N1CCc2ccccc21	·	35.0	·	·	·	·
C(=N\Nc1nn[nH]n1)/c1ccccc1	-0.1	71.0*	0.1	2.9	-3.8	i
Cc1cccc(C(=O)Nc2ccc(C(=O)N3CCCCC3C)cc2)c1 (stereo not drawn)	·	57.8	·	·	·	·
CS(=O)(=O)Nc1ccc(S(=O)(=O)N2CCCC2)cc1	1.1	22.0	0.5	2.1	3.0	i
O=C(CSc1nnc(-c2cccnc2)n1-c1ccccc1)N1CCN(c2ccc(F)cc2)CC1	0.0	25.7	0.2	-6.9	10.3	i
COC(=O)c1ccc(-n2nnnc2SC)cc1	9.0	81.2*	0.2	-1.0	-7.1	i
CCOC(=O)C1(CCOc2ccccc2)CCN(Cc2ccc3nonc3c2)CC1	13.5	68.4*	2.5	-10.1	13.7	i
Cc1cc(NC(=O)CSc2nnc(-c3ccco3)n2Cc2ccccc2)no1	-1.1	4.2	-0.5	12.2	-5.1	i
Cc1ccc(-n2nc(C)c3c(C)c(CCC(=O)NCc4ccccc4)c(C)nc32)cc1	1.6	-9.3	0.2	130.4*	-14.8	i
COc1ccc2nc(NC(=S)N(C)C)sc2c1	·	94.6*	·	-11.7	-8.2	i
CCOC(=O)c1ccc(NC(=O)CSc2nnc(Cn3c(=O)sc4ccccc43)n2C)cc1	1.3	-9.0	4.1	+	-8.2	·
C=CCn1c(-c2ccco2)n[nH]c1=S	-0.1	-100.6	-0.1	32.2*	4.8	i
Cc1cc(C2N=C(N)Nc3nc4ccccc4n32)c(C)n1-c1ccccc1Cl (stereo not drawn)	0.8	-11.4	0.1	41.0*	-4.5	i
O=C1CCC/C1=C/Nc1ccc2c(c1)OCO2	0.5	-0.3	0.2	6.1	-8.4	i
CN(C)c1nc(OCCNC(=O)COc2ccccc2Cl)nc(N(C)C)n1	0.0	33.0	2.1	-9.2	-10.2	i
Cc1cc(C(=O)CSc2nnc(-c3ccncc3)n2-c2ccccc2)c(C)n1C	5.9	76.6*	0.8	-17.8	6.8	i
SMILES	ABCG2 inh	PHOSPHO1 block	ABCB1 block	NCF1 inh	PKD1 kinase inh	HSV augment
CC(=O)c1c(C)[nH]c(C(=O)OCC(=O)Nc2ccc(C)cc2[N+](=O)[O-])c1C	48.8	-4.0	4.5	-11.0	0.9	i
COc1ccc(OCC(O)Cn2c(N)nc3c2c(=O)[nH]c(=O)n3C)cc1 (stereo not drawn)	·	60.8*	·	-6.8	·	i
O=C(CSc1nn(-c2ccc(F)cc2)c(=S)s1)NC(=O)NCc1ccco1	0.1	83.1*	-0.1	-29.3	6.6	i
COC(=O)c1c(NS(C)(=O)=O)sc2c1CCCC2	0.1	24.2	0.2	4.3	0.8	i
CC1=NN(c2ccc(Cl)c(C(=O)O)c2)C(=O)C1	12.3	-13.4	0.6	-5.4	-10.3	i
COC(=O)[C@@H](NC(=O)Nc1cccc(OC)c1)C(C)C	1.6	60.1*	0.4	-2.7	-4.2	i
